# Results: ChEMBL document CHEMBL1157911, “A prodrug approach towards the development of tricyclic-based FBPase inhibitors” (Bioorg Med Chem Lett, 2010)
# pIC50: −log10 of the molar value.
# Test system: not listed separately
# Assay: Solubility at pH 1.2
# Assay type: physicochemical
# Conditions: buffer
# How it was run: (§1)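 Solubility measured in Japanese Pharmacopoeia test fluids: first fluid (JP1, pH 1.2, simulating gastric conditions) and second fluid (JP2, pH 6.8, simulating intestinal conditions).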
row,SMILES,solubility [µg/mL]
1,Cc1ccncc1[C@@H]1CCO[P@](=O)(COc2cc(C)c(C)c3c2-c2ncsc2C3)O1 (racemic),> 100
2,Cc1cc(OC[P@@]2(=O)OCC[C@@H](c3ccncc3)O2)c2c(c1C)Cc1scnc1-2 (racemic),88
3,Cc1cc(OC[P@]2(=O)OCC[C@@H](c3cccc(Cl)c3)O2)c2c(c1C)Cc1scnc1-2,< 0.5
4,Cc1cc(OC[P@@]2(=O)OCC[C@@H](c3cccnc3C)O2)c2c(c1C)Cc1scnc1-2,88
5,Cc1cc(OC[P@]2(=O)OCC[C@H](c3cccnc3C)O2)c2c(c1C)Cc1scnc1-2 (racemic),87
6,Cc1cc(OC[P@@]2(=O)OCC[C@@H](c3cccnc3)O2)c2c(c1C)Cc1scnc1-2 (racemic),86
7,Cc1cc(OC[P@@]2(=O)OCC[C@@H](c3ccccn3)O2)c2c(c1C)Cc1scnc1-2 (racemic),86

# Continued, values first:
row,solubility [µg/mL],SMILES
1,< 0.5,Cc1cc(OC[P@]2(=O)OCC[C@@H](c3ccc(Cl)cc3)O2)c2c(c1C)Cc1scnc1-2 (racemic)
2,27,CCOC(=O)[C@H](C)NP(=O)(COc1cc(C)c(C)c2c1-c1ncsc1C2)N[C@@H](C)C(=O)OCC
3,4.4,Cc1cc(OC[P@@]2(=O)OCC[C@@H](c3ccc(Cl)cc3)O2)c2c(c1C)Cc1scnc1-2 (racemic)
4,17,COc1cccc([C@@H]2CCO[P@](=O)(COc3cc(C)c(C)c4c3-c3ncsc3C4)O2)c1 (racemic)
5,19,Cc1cc(OC[P@@]2(=O)OCC[C@@H](c3cccc(Cl)c3)O2)c2c(c1C)Cc1scnc1-2
6,< 0.5,COc1cccc([C@@H]2CCO[P@@](=O)(COc3cc(C)c(C)c4c3-c3ncsc3C4)O2)c1 (racemic)

# Biological target: Cytochrome P450 3A4 (Homo sapiens, UniProt P08684)
# Assay: Inhibition of CYP3A4
# Assay type: ADME
# Conditions: not given
# Chain of Cytochrome P450 3A4 (P08684 whole entry): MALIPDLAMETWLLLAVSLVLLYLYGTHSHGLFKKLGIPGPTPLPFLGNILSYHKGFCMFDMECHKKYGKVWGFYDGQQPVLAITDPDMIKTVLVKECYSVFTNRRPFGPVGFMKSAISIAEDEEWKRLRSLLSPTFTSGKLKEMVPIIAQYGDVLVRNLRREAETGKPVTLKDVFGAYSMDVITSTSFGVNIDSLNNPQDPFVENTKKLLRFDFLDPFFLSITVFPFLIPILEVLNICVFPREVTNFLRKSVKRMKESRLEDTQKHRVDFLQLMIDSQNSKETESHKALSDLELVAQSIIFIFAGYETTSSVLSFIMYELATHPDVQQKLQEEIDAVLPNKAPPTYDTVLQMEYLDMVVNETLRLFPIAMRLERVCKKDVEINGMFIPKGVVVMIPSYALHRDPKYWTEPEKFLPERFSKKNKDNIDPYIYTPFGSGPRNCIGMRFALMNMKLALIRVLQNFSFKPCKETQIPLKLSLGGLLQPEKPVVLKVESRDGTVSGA
row,SMILES,pIC50
1,Cc1ccncc1[C@@H]1CCO[P@](=O)(COc2cc(C)c(C)c3c2-c2ncsc2C3)O1 (racemic),5.28
2,Cc1cc(OC[P@]2(=O)OCC[C@@H](c3cccc(Cl)c3)O2)c2c(c1C)Cc1scnc1-2,5.57
3,Cc1cc(OC[P@@]2(=O)OCC[C@@H](c3cccnc3C)O2)c2c(c1C)Cc1scnc1-2,4.82
4,Cc1cc(OC[P@]2(=O)OCC[C@H](c3cccnc3C)O2)c2c(c1C)Cc1scnc1-2 (racemic),5.24
5,Cc1cc(OC[P@@]2(=O)OCC[C@@H](c3cccnc3)O2)c2c(c1C)Cc1scnc1-2 (racemic),5.54
6,Cc1cc(OC[P@@]2(=O)OCC[C@@H](c3ccccn3)O2)c2c(c1C)Cc1scnc1-2 (racemic),5.08

# More lines, now with the values ahead:
row,pIC50,SMILES
1,6.14,Cc1cc(OC[P@]2(=O)OCC[C@@H](c3ccc(Cl)cc3)O2)c2c(c1C)Cc1scnc1-2 (racemic)
2,6.24,CCOC(=O)[C@H](C)NP(=O)(COc1cc(C)c(C)c2c1-c1ncsc1C2)N[C@@H](C)C(=O)OCC
3,6.19,Cc1cc(OC[P@@]2(=O)OCC[C@@H](c3ccc(Cl)cc3)O2)c2c(c1C)Cc1scnc1-2 (racemic)
4,6.57,COc1cccc([C@@H]2CCO[P@](=O)(COc3cc(C)c(C)c4c3-c3ncsc3C4)O2)c1 (racemic)
5,6.38,Cc1cc(OC[P@@]2(=O)OCC[C@@H](c3cccc(Cl)c3)O2)c2c(c1C)Cc1scnc1-2
6,6.52,COc1cccc([C@@H]2CCO[P@@](=O)(COc3cc(C)c(C)c4c3-c3ncsc3C4)O2)c1 (racemic)

# Test system: not listed separately
# Assay: Inhibition of fructose-1,6-bisphosphatase in monkey hepatocytes assessed as glucose production
# Assay type: cell-based
# Conditions: Macaca mulatta, Hepatocyte
row,SMILES,pIC50
1,Cc1ccncc1[C@@H]1CCO[P@](=O)(COc2cc(C)c(C)c3c2-c2ncsc2C3)O1 (racemic),< 4.00
2,Cc1cc(OC[P@@]2(=O)OCC[C@@H](c3ccncc3)O2)c2c(c1C)Cc1scnc1-2 (racemic),4.39
3,Cc1cc(OC[P@]2(=O)OCC[C@@H](c3cccc(Cl)c3)O2)c2c(c1C)Cc1scnc1-2,< 4.00
4,Cc1cc(OC[P@]2(=O)OCC[C@@H](c3ccc(Cl)cc3)O2)c2c(c1C)Cc1scnc1-2 (racemic),< 4.00
5,CCOC(=O)[C@H](C)NP(=O)(COc1cc(C)c(C)c2c1-c1ncsc1C2)N[C@@H](C)C(=O)OCC,5.17
6,Cc1cc(OC[P@@]2(=O)OCC[C@@H](c3cccnc3C)O2)c2c(c1C)Cc1scnc1-2,5.40
7,Cc1cc(OC[P@@]2(=O)OCC[C@@H](c3ccc(Cl)cc3)O2)c2c(c1C)Cc1scnc1-2 (racemic),4.18
8,COc1cccc([C@@H]2CCO[P@](=O)(COc3cc(C)c(C)c4c3-c3ncsc3C4)O2)c1 (racemic),< 4.00
9,Cc1cc(OC[P@]2(=O)OCC[C@H](c3cccnc3C)O2)c2c(c1C)Cc1scnc1-2 (racemic),4.96
10,Cc1cc(OC[P@@]2(=O)OCC[C@@H](c3cccnc3)O2)c2c(c1C)Cc1scnc1-2 (racemic),5.06
11,Cc1cc(OC[P@@]2(=O)OCC[C@@H](c3ccccn3)O2)c2c(c1C)Cc1scnc1-2 (racemic),4.66
12,Cc1cc(OC[P@@]2(=O)OCC[C@@H](c3cccc(Cl)c3)O2)c2c(c1C)Cc1scnc1-2,4.82
13,COc1cccc([C@@H]2CCO[P@@](=O)(COc3cc(C)c(C)c4c3-c3ncsc3C4)O2)c1 (racemic),< 4.00

# Test system: not listed separately
# Assay: Solubility at pH 6.8
# Assay type: physicochemical
# Conditions: buffer
# How it was run: as §1
row,SMILES,solubility [µg/mL]
1,Cc1ccncc1[C@@H]1CCO[P@](=O)(COc2cc(C)c(C)c3c2-c2ncsc2C3)O1 (racemic),81
2,Cc1cc(OC[P@@]2(=O)OCC[C@@H](c3ccncc3)O2)c2c(c1C)Cc1scnc1-2 (racemic),51
3,Cc1cc(OC[P@]2(=O)OCC[C@@H](c3cccc(Cl)c3)O2)c2c(c1C)Cc1scnc1-2,< 0.5
4,Cc1cc(OC[P@@]2(=O)OCC[C@@H](c3cccnc3C)O2)c2c(c1C)Cc1scnc1-2,84
5,Cc1cc(OC[P@]2(=O)OCC[C@H](c3cccnc3C)O2)c2c(c1C)Cc1scnc1-2 (racemic),83
6,Cc1cc(OC[P@@]2(=O)OCC[C@@H](c3cccnc3)O2)c2c(c1C)Cc1scnc1-2 (racemic),84
7,Cc1cc(OC[P@@]2(=O)OCC[C@@H](c3ccccn3)O2)c2c(c1C)Cc1scnc1-2 (racemic),73

# The remaining lines, values ahead:
row,solubility [µg/mL],SMILES
1,< 0.5,Cc1cc(OC[P@]2(=O)OCC[C@@H](c3ccc(Cl)cc3)O2)c2c(c1C)Cc1scnc1-2 (racemic)
2,66,CCOC(=O)[C@H](C)NP(=O)(COc1cc(C)c(C)c2c1-c1ncsc1C2)N[C@@H](C)C(=O)OCC
3,< 0.5,Cc1cc(OC[P@@]2(=O)OCC[C@@H](c3ccc(Cl)cc3)O2)c2c(c1C)Cc1scnc1-2 (racemic)
4,0.8,COc1cccc([C@@H]2CCO[P@](=O)(COc3cc(C)c(C)c4c3-c3ncsc3C4)O2)c1 (racemic)
5,< 0.5,Cc1cc(OC[P@@]2(=O)OCC[C@@H](c3cccc(Cl)c3)O2)c2c(c1C)Cc1scnc1-2
6,< 0.5,COc1cccc([C@@H]2CCO[P@@](=O)(COc3cc(C)c(C)c4c3-c3ncsc3C4)O2)c1 (racemic)
